Experimental data taken from ChEMBL document CHEMBL1146216, “Synthesis and biological activity of a gemcitabine phosphoramidate prodrug” (J Med Chem, 2007).
pIC50: −log10 of the molar value.

How the values were obtained:
NCI/ADR-RES = assay: Growth inhibition of NCI/ADR-RES cells; type: functional; details: Homo sapiens
A549 [1] = assay: Growth inhibition in A549 cells; type: functional; details: Homo sapiens
SNB-19 = assay: Growth inhibition of SNB19 cells; type: functional; details: Homo sapiens
U-251 = assay: Growth inhibition of U251 cells; type: functional; details: Homo sapiens
ACHN = assay: Growth inhibition in ACHN cells; type: functional; details: Homo sapiens
EKVX = assay: Growth inhibition in EKVX cells; type: functional; details: Homo sapiens
UACC-62 = assay: Growth inhibition of UACC62 cells; type: functional; details: Homo sapiens
HCT-15 = assay: Growth inhibition in HCT15 cells; type: functional; details: Homo sapiens
TK-10 = assay: Growth inhibition of TK10 cells; type: functional; details: Homo sapiens
NCI-H460 [2] = assay: Growth inhibition of NCI-H460 cells; type: functional; details: Homo sapiens
SK-MEL-28 = assay: Growth inhibition of SK-MEL-28 cells; type: functional; details: Homo sapiens
SW1573 [3] = assay: Growth inhibition of SW1573 cells by SRB assay in presence of dipyridamole; type: functional, cell-based; details: Homo sapiens
Summary of the method: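 SW1573 cells cultured in DMEM, 10% FCS, 20 mM HEPES, 37 °C, 5% CO2. Plated at 5000 cells/well and given graded drug concentrations with the nucleoside transport inhibitor dipyridamole at 1 µM final, for 72 h. SRB read-out at OD 540 or 492 nm. Growth is expressed relative to time-zero and untreated wells.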

MDA-MB-231 = assay: Growth inhibition of MDA-MB-231 cells; type: functional; details: Homo sapiens
SF-539 = assay: Growth inhibition of SF539 cells; type: functional; details: Homo sapiens
NCI-H460 [4] = assay: Ratio of growth inhibition of H460 cells by drug to 2'-2'-difluorodeoxycytidine; type: functional, Homo sapiens
[5] = Growth inhibition of H292 cells by SRB assay; type: functional, cell-based; details: Homo sapiens, NCI-H292
Summary of the method: (§1)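 Cells seeded at 5000/well and exposed to a range of drug concentrations for 72 h at 37 °C, 5% CO2, then read by SRB. A2780 and its dCK-deficient variant AG6000 were grown in DMEM; A549, H292 and H460 in RPMI; both media had 10% FCS and 20 mM HEPES. OD was read at 540 or 492 nm. Relative growth = (ODtreated − ODzero)/(ODcontrol − ODzero) × 100%, with ODzero taken at drug addition.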

NCI-H460 [6] = assay: Growth inhibition of H460 cells by SRB assay; type: functional, cell-based; details: Homo sapiens; summary of the method: as §1
PC-3 = assay: Growth inhibition of PC3 cells; type: functional; details: Homo sapiens
786-0 = assay: Growth inhibition in 786-0 cells; type: functional; details: Homo sapiens
A2780 = assay: Growth inhibition of A2780 cells by SRB assay in presence of dipyridamole; type: functional, cell-based; details: Homo sapiens
Summary of the method: (§2)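 SRB growth assay run with the nucleoside transport inhibitor dipyridamole at 1 µM final. Cells were seeded at 5000/well and exposed to a range of drug concentrations for 72 h at 37 °C, 5% CO2. Media: DMEM for A2780 and the dCK-deficient AG6000; RPMI for A549, H292 and H460; each with 10% FCS and 20 mM HEPES. Relative growth was calculated against ODzero and untreated controls.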

NCI-H522 = assay: Growth inhibition of NCI-H522 cells; type: functional; details: Homo sapiens
DU-145 = assay: Growth inhibition in DU145 cells; type: functional; details: Homo sapiens
CCRF-CEM [7] = assay: Growth inhibition of dCK deficient CEM cells by MTT assay in presence of dipyridamole; details: Homo sapiens
[8] = Growth inhibition of H292 cells by SRB assay in presence of dipyridamole; type: functional, cell-based; details: Homo sapiens, NCI-H292; summary of the method: as §2
HOP-62 = assay: Growth inhibition in HOP62 cells; type: functional; details: Homo sapiens
SW1573 [9] = assay: Growth inhibition of SW1573 cells by SRB assay; type: functional, cell-based; details: Homo sapiens
Summary of the method: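 SW1573 NSCLC cells grown in DMEM with 10% FCS and 20 mM HEPES at 37 °C, 5% CO2. Seeded at 5000 cells/well and exposed to a range of drug concentrations for 72 h, then SRB assay. OD read at 540 or 492 nm. Relative growth = (ODtreated − ODzero)/(ODcontrol − ODzero) × 100%, with ODzero taken at drug addition.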

A549 [10] = assay: Ratio of growth inhibition of A549 cells by drug to 2'-2'-difluorodeoxycytidine; type: functional, Homo sapiens
LOX IMVI = assay: Growth inhibition of LOX IMVI cells; type: functional; details: Homo sapiens
MDA-MB-435 = assay: Growth inhibition of MDA-MB-435 cells; type: functional; details: Homo sapiens
A549 [11] = assay: Growth inhibition of A549 cells by SRB assay; type: functional, cell-based; details: Homo sapiens; summary of the method: as §1
CCRF-CEM [12] = assay: Ratio of growth inhibition of dCK deficient CEM cells by drug to 2'-2'-difluorodeoxycytidine; type: functional, Homo sapiens
CCRF-CEM [13] = assay: Growth inhibition of dCK deficient CEM cells by MTT assay; details: Homo sapiens
CCRF-CEM [14] = assay: Growth inhibition of CEM cells by MTT assay in presence of dipyridamole; details: Homo sapiens
SW-620 = assay: Growth inhibition of SW620 cells; type: functional; details: Homo sapiens
SK-MEL-5 = assay: Growth inhibition of SK-MEL-5 cells; type: functional; details: Homo sapiens
KM12 = assay: Growth inhibition of KM12 cells; type: functional; details: Homo sapiens
OVCAR-3 = assay: Growth inhibition of OVCAR-3 cells; type: functional; details: Homo sapiens

CN(CCCCCl)P(=O)(OCc1ccc([N+](=O)[O-])o1)OC[C@H]1O[C@@H](n2ccc(N)nc2=O)C(F)(F)[C@@H]1O (some centres not stated)
GI50 (NCI/ADR-RES): 230 nM
GI50 (A549 [1]): 730 nM
GI50 (SNB-19): 260 nM
GI50 (U-251): 780 nM
GI50 (ACHN): 38 nM
GI50 (EKVX): 2500 nM
GI50 (UACC-62): 1100 nM
GI50 (HCT-15): 54000 nM
GI50 (TK-10): 1500 nM
GI50 (NCI-H460 [2]): 300 nM
GI50 (SK-MEL-28): 20000 nM
pIC50 (SW1573 [3]): < 6.30
GI50 (MDA-MB-231): 25000 nM
GI50 (SF-539): 42 nM
Ratio IC50 (NCI-H460 [4]): 7.7
pIC50 [5]: 7.43
pIC50 (NCI-H460 [6]): 7.11
GI50 (PC-3): 1800 nM
GI50 (786-0): 62 nM
pIC50 (A2780): 6.40
GI50 (NCI-H522): 15000 nM
GI50 (DU-145): 190 nM
pIC50 (CCRF-CEM [7]): 4.77
pIC50 [8]: 6.48
GI50 (HOP-62): 500 nM
pIC50 (SW1573 [9]): 7.04
Ratio IC50 (A549 [10]): 5.6
GI50 (LOX IMVI): 760 nM
GI50 (MDA-MB-435): 470 nM
pIC50 (A549 [11]): 7.10
Ratio IC50 (CCRF-CEM [12]): 0.26
pIC50 (CCRF-CEM [13]): 4.89
pIC50 (CCRF-CEM [14]): 5.40
GI50 (SW-620): 38000 nM
GI50 (SK-MEL-5): 3200 nM
GI50 (KM12): 15000 nM
GI50 (OVCAR-3): 3200 nM
